# Laboratory results from ChEMBL document CHEMBL4020842, “Discovery of N1-(4-((7-Cyclopentyl-6-(dimethylcarbamoyl)-7 H-pyrrolo[2,3- d]pyrimidin-2-yl)amino)phenyl)- N8-hydroxyoctanediamide as a Novel Inhibitor Targeting Cyclin-dependent Kinase 4/9 (CDK4/9) and Histone Deacetlyase1 (HDAC1) against Malignant Cancer” (J Med Chem, 2018).
# Activity calls are given as the source filed them. The calls are words filed in the database; no cut-off is given here.
# Experiments:
# A549 = test: Induction of apoptosis in human A549 cells assessed as necrotic cells at 10 uM after 48 hrs by annexin V-FITC/propidium iodide staining based flow cytometry (reference value: […]%); assay type: functional
# NCI-H460 [1] = test: Induction of apoptosis in human NCI-H460 cells assessed as necrotic cells at 1 uM after 48 hrs by annexin V-FITC/propidium iodide staining based flow cytometry (reference value: 1.34%); assay type: functional
# NCI-H460 [2] = test: Induction of apoptosis in human NCI-H460 cells assessed as early apoptotic cells at 1 uM after 48 hrs by annexin V-FITC/propidium iodide staining based flow cytometry (reference value: 0.11%); assay type: functional
# T47D [3] = test: Induction of apoptosis in human T47D cells assessed as necrotic cells at 5 uM after 48 hrs by annexin V-FITC/propidium iodide staining based flow cytometry (reference value: 0.8%); assay type: functional
# T47D [4] = test: Induction of apoptosis in human T47D cells assessed as live cells at 1 uM after 48 hrs by annexin V-FITC/propidium iodide staining based flow cytometry (reference value: 85.3%); assay type: functional
# MDA-MB-231 [5] = test: Induction of apoptosis in human MDA-MB-231 cells assessed as late apoptotic cells at 1 uM after 48 hrs by annexin V-FITC/propidium iodide staining based flow cytometry (reference value: 1.53%); assay type: functional
# Hep 3B2 [6] = test: Cell cycle arrest in human Hep3B cells assessed as accumulation at G2 phase at 2.5 to 10 uM after 24 hrs by propidium iodide staining based flow cytometry; assay type: functional
# Procedure, shortened: (§1)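 Cells were exposed for 24 h to a range of concentrations (625 nM, 2.5 and 10 µM), with DMSO vehicle as control. They were then stained with propidium iodide and analysed by flow cytometry to obtain the percentages of cells in G0/G1, S and G2 phases.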
# MDA-MB-231 [7] = test: Induction of apoptosis in human MDA-MB-231 cells assessed as live cells at 10 uM after 48 hrs by annexin V-FITC/propidium iodide staining based flow cytometry (reference value: 98.1%); assay type: functional
# T47D [8] = test: Cell cycle arrest in human T47D cells assessed as decrease in S-phase at 625 nM after 24 hrs by propidium iodide staining based flow cytometry; assay type: functional; procedure, shortened: as §1
# HepG2 [9] = test: Cell cycle arrest in human HepG2 cells assessed as accumulation at G2 phase at 2.5 to 10 uM after 24 hrs by propidium iodide staining based flow cytometry; assay type: functional; procedure, shortened: as §1
# [10] = target: High affinity nerve growth factor receptor (Homo sapiens, UniProt P04629); test: Inhibition of recombinant human N-terminal His6-tagged TrkA (440-end residues) expressed in baculovirus infected sf21 cells
# Chain of High affinity nerve growth factor receptor (P04629 whole entry): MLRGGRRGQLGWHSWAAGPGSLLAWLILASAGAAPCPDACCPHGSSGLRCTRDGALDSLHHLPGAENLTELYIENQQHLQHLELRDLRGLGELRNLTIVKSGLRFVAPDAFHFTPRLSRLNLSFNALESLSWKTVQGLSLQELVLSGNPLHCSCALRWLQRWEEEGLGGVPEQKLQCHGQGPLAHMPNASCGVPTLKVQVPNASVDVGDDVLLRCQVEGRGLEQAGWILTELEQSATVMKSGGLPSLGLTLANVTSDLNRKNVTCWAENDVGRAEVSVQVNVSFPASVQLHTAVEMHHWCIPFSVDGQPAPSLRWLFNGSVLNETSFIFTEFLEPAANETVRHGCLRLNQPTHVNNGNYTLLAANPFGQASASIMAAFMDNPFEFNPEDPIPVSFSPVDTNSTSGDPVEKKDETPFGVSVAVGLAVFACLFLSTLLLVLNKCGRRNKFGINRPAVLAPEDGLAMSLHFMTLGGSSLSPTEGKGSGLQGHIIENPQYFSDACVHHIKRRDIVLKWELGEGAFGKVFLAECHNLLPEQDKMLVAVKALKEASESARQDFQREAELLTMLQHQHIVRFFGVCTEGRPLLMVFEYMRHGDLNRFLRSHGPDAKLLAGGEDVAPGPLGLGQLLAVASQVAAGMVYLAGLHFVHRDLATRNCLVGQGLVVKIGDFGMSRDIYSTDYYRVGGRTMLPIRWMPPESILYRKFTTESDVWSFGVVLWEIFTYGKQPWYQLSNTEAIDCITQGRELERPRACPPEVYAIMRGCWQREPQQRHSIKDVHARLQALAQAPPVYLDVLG
# MDA-MB-468 = test: Cytotoxicity against human MDA-MB-468 cells assessed as reduction in cell viability after 72 hrs by CCK8 assay; assay type: functional, cell-based; conditions: MDA-MB-468, 72 h
# HepG2 [11] = test: Induction of apoptosis in human HepG2 cells assessed as necrotic cells at 1 uM after 48 hrs by annexin V-FITC/propidium iodide staining based flow cytometry (reference value: 2.32%); assay type: functional
# Hep 3B2 [12] = test: Induction of apoptosis in human Hep3B cells assessed as early apoptotic cells at 5 uM after 48 hrs by annexin V-FITC/propidium iodide staining based flow cytometry (reference value: 1.91%); assay type: functional
# HepG2 [13] = test: Downregulation of Cyclin-D1 protein expression in human HepG2 cells after 48 hrs by Western blot method; assay type: functional, cell-based
# Procedure, shortened: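 Treated cells were lysed and CDK4 and cyclin D1 protein levels were assessed by Western blot.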
# Histone deacetylase 1 = Histone deacetylase 1 (Homo sapiens, UniProt Q13547); test: Inhibition of HDAC1 in human A549 cells assessed as increase in acetylated histone-H3 level at 0.1 to 1 uM after 24 hrs by immunofluorescence assay; assay type: cell-based
# Chain of Histone deacetylase 1 (Q13547 whole entry): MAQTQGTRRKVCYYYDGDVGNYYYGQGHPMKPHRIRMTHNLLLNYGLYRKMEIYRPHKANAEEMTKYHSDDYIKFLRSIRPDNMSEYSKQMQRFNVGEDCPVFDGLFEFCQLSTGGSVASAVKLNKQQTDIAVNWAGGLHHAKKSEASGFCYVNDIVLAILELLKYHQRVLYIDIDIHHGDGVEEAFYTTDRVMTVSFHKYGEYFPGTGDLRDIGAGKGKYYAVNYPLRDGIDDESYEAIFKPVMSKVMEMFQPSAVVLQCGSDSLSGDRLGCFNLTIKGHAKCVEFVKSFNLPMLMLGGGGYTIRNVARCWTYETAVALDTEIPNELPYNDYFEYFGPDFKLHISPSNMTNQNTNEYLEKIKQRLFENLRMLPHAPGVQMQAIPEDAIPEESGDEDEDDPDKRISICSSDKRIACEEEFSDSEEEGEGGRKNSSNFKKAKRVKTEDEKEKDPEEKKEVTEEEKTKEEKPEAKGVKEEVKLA
# [14] = MRT (0 to infinity) in Sprague-Dawley rat at 20 mg/kg, iv administered as single dose by HPLC analysis; assay type: ADME, organism-based; conditions: in vivo
structure (smiles),measurement,setting,value
CN(C)C(=O)c1cc2cnc(Nc3ccc(NC(=O)CCCCCCC(=O)NO)cc3)nc2n1C1CCCC1,Activity,A549,6.38%
same,Activity,NCI-H460 [1],1.25%
same,Activity,NCI-H460 [2],0.28%
same,Activity,T47D [3],0.82%
same,Activity,T47D [4],88.3%
same,Activity,MDA-MB-231 [5],1.97%
same,Activity,Hep 3B2 [6],Active
same,Activity,MDA-MB-231 [7],87.1%
same,Activity,T47D [8],Active
same,Activity,HepG2 [9],Active
same,IC50,[10],31 nM
same,IC50,MDA-MB-468,1820 nM
same,Activity,HepG2 [11],3.95%
same,Activity,Hep 3B2 [12],6.52%
same,Activity,HepG2 [13],Dose-dependent effect
same,inhibition,Histone deacetylase 1,Active
same,MRT inf,[14],14.1 h
